Results from ChEMBL document CHEMBL1122491, “Synthesis and biological activity of 5-(trifluoromethyl)- and 5-(pentafluoroethyl)pyrimidine nucleoside analogues” (J Med Chem, 1983).
pEC50: −log10 of the molar value.

Tests used:
L1210 [1] = test: In vitro percent inhibition of replication of L1210 cells at 12.5 uM concentration; assay type: functional; details: Mus musculus
Outline: (§1)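 Mouse L1210 and S-180 suspension cultures were kept in Fischer's medium + 10% horse serum at 37 °C, 5% CO2. Exponentially growing cells at 2 × 10⁴ cells/mL were given compound. The increase in cell number versus drug-free control was counted after 24, 48 and 72 h. ED50 came from dose-response curves of at least two independent experiments.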

[2] = In vitro percent inhibition of replication of S-180 cells at 12.5 uM concentration; assay type: functional; details: Mus musculus; outline: as §1
Human alphaherpesvirus 1 [3] = test: Concentration required to inhibit replication of HSV-1 cell by 50%; assay type: functional; details: Human alphaherpesvirus 1, HSV-1; read-out: ED50 (the source's name)
Outline: (§2)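 Confluent Vero monolayers in Dulbecco's medium + 10% fetal calf serum were infected with HSV-1 strain CL-101 at MOI 10. After 1 h adsorption at 37 °C, the inoculum was removed and the cells washed with PBS. Compound in serum-containing medium was added for 40 h at 37 °C. Virus released by one freeze-thaw was titred by plaque assay on Vero cells. Percent inhibition was pfu relative to drug-free cultures. ED50 came from dose-response curves of at least two independent experiments.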

Human alphaherpesvirus 1 [4] = test: In vitro percent inhibition of replication of HSV-1 cells at 1.25 uM concentration; assay type: functional; details: Human alphaherpesvirus 1, HSV-1; outline: as §2
Human alphaherpesvirus 1 [5] = test: In vitro percent inhibition of replication of HSV-1 cells at 12.5 uM concentration; assay type: functional; details: Human alphaherpesvirus 1, HSV-1; outline: as §2
Human alphaherpesvirus 1 [6] = test: In vitro percent inhibition of replication of HSV-1 cells at 50 uM concentration; assay type: functional; details: Human alphaherpesvirus 1, HSV-1; outline: as §2
L1210 [7] = test: In vitro percent inhibition of replication of L1210 cells at 50 uM concentration; assay type: functional; details: Mus musculus; outline: as §1
Human alphaherpesvirus 1 [8] = test: In vitro percent inhibition of replication of HSV-1 cells at 10 uM concentration; assay type: functional; details: Human alphaherpesvirus 1, HSV-1; outline: as §2
L1210 [9] = test: In vitro percent inhibition of replication of L1210 cells at 200 uM concentration; assay type: functional; details: Mus musculus; outline: as §1
L1210 [10] = test: Concentration required to inhibit replication of L1210 cell by 50%; assay type: functional; details: Mus musculus, read-out: ED50 (the source's name); outline: as §1
L1210 [11] = test: In vitro percent inhibition of replication of L1210 cells at 400 uM concentration; assay type: functional; details: Mus musculus; outline: as §1
Vero [12] = test: In vitro percent inhibition of replication of vero cells at 200 uM concentration; assay type: functional; details: Chlorocebus sabaeus
Outline: (§3)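 Uninfected Vero cells were seeded at 0.1 confluency in Dulbecco's medium + 10% fetal calf serum and grown 1 day at 37 °C, 5% CO2. Compound was then added in growth medium. Cells were detached with 0.125% trypsin/0.02% EDTA for 15 min at 37 °C, dispersed by pipetting, stained with Trypan blue and counted by hemocytometer. ED50 came from dose-response curves of at least two independent experiments.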

L1210 [13] = test: In vitro percent inhibition of replication of L1210 cells at 25 uM concentration; assay type: functional; details: Mus musculus; outline: as §1
[14] = In vitro percent inhibition of replication of S-180 cells at 200 uM concentration; assay type: functional; details: Mus musculus; outline: as §1
Vero [15] = test: In vitro percent inhibition of replication of vero cells at 100 uM concentration; assay type: functional; details: Chlorocebus sabaeus; outline: as §3
Human alphaherpesvirus 1 [16] = test: In vitro percent inhibition of replication of HSV-1 cells at 100 uM concentration; assay type: functional; details: Human alphaherpesvirus 1, HSV-1; outline: as §2
Vero [17] = test: Concentration required to inhibit replication of vero cell by 50%; assay type: functional; details: Chlorocebus sabaeus, read-out: ED50 (the source's name); outline: as §3
Vero [18] = test: In vitro percent inhibition of replication of vero cells at 400 uM concentration; assay type: functional; details: Chlorocebus sabaeus; outline: as §3
L1210 [19] = test: In vitro percent inhibition of replication of L1210 cells at 100 uM concentration; assay type: functional; details: Mus musculus; outline: as §1
[20] = In vitro percent inhibition of replication of S-180 cells at 50 uM concentration; assay type: functional; details: Mus musculus; outline: as §1
Vero [21] = test: In vitro percent inhibition of replication of vero cells at 50 uM concentration; assay type: functional; details: Chlorocebus sabaeus; outline: as §3
[22] = In vitro percent inhibition of replication of S-180 cells at 25 uM concentration; assay type: functional; details: Mus musculus; outline: as §1
[23] = Concentration required to inhibit replication of S-180 cell by 50%; assay type: functional; details: Mus musculus, read-out: ED50 (the source's name); outline: as §1
[24] = Therapeutic index was determined as the ratio fo ED50(vero)/ ED50(HSV-1); details: monkey, Vero cells
Outline: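 Ratio of ED50 for uninfected Vero cell replication (cell counts after compound exposure) to ED50 for HSV-1 yield in Vero cells (plaque titration after 40 h infection at MOI 10). Both ED50 values were estimated from dose-response curves of at least two independent experiments.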

[25] = In vitro percent inhibition of replication of S-180 cells at 100 uM concentration; assay type: functional; details: Mus musculus; outline: as §1
Vero [26] = test: In vitro percent inhibition of replication of vero cells at 25 uM concentration; assay type: functional; details: Chlorocebus sabaeus; outline: as §3
Human alphaherpesvirus 1 [27] = test: In vitro percent inhibition of replication of HSV-1 cells at 20 uM concentration; assay type: functional; details: Human alphaherpesvirus 1, HSV-1; outline: as §2
Human alphaherpesvirus 1 [28] = test: In vitro percent inhibition of replication of HSV-1 cells at 5 uM concentration; assay type: functional; details: Human alphaherpesvirus 1, HSV-1; outline: as §2
Vero [29] = test: In vitro percent inhibition of replication of vero cells at 5 uM concentration; assay type: functional; details: Chlorocebus sabaeus; outline: as §3
Human alphaherpesvirus 1 [30] = test: In vitro percent inhibition of replication of HSV-1 cells at 80 uM concentration; assay type: functional; details: Human alphaherpesvirus 1, HSV-1; outline: as §2
Human alphaherpesvirus 1 [31] = test: In vitro percent inhibition of replication of HSV-1 cells at 40 uM concentration; assay type: functional; details: Human alphaherpesvirus 1, HSV-1; outline: as §2
Vero [32] = test: In vitro percent inhibition of replication of vero cells at 10 uM concentration; assay type: functional; details: Chlorocebus sabaeus; outline: as §3
Vero [33] = test: In vitro percent inhibition of replication of vero cells at 1 uM concentration; assay type: functional; details: Chlorocebus sabaeus; outline: as §3
[34] = In vitro percent inhibition of replication of S-180 cells at 0.1 uM concentration; assay type: functional; details: Mus musculus; outline: as §1

| SMILES | pEC50 (Human alphaherpesvirus 1 [3]) | inhibition at 50 µM (L1210 [7]) [%] | inhibition at 10 µM (Human alphaherpesvirus 1 [8]) [%] | pEC50 (L1210 [10]) | inhibition at 25 µM (L1210 [13]) [%] | inhibition at 100 µM (Vero [15]) [%] | inhibition at 100 µM (Human alphaherpesvirus 1 [16]) [%] | pEC50 (Vero [17]) | inhibition at 100 µM (L1210 [19]) [%] | inhibition at 50 µM [20] [%] | inhibition at 50 µM (Vero [21]) [%] | inhibition at 25 µM [22] [%] | pEC50 [23] | selectivity ratio [24] | inhibition at 100 µM [25] [%] | also measured |
| --- | --- | --- | --- | --- | --- | --- | --- | --- | --- | --- | --- | --- | --- | --- | --- | --- |
| CC(=O)OC[C@H]1OC(n2cc(C(F)(F)C(F)(F)F)c(=O)[nH]c2=O)C[C@H]1OC(C)=O (stereo partly drawn) | 4.90 | – | – | – | – | – | – | – | – | – | – | – | – | – | – | inhibition at 12.5 µM (L1210 [1]): 14%; inhibition at 12.5 µM [2]: 37%; inhibition at 1.25 µM (Human alphaherpesvirus 1 [4]): 26%; inhibition at 12.5 µM (Human alphaherpesvirus 1 [5]): 51% |
| O=c1[nH]c(=O)n(C2O[C@H](CO)[C@@H](O)[C@@H]2O)cc1C(F)(F)F (stereo partly drawn) | 5.30 | 33 | 74 | 4.15 | 19 | 4 | 99 | 3.49 | 66 | 46 | 0 | 41 | 4.19 | 64 | 59 | inhibition at 50 µM (Human alphaherpesvirus 1 [6]): 88%; inhibition at 200 µM (L1210 [9]): 84%; inhibition at 400 µM (L1210 [11]): 87%; inhibition at 200 µM (Vero [12]): 14%; inhibition at 200 µM [14]: 71%; inhibition at 400 µM (Vero [18]): 66% |
| CC(=O)OC[C@H]1OC(n2cc(C(F)(F)F)c(=O)[nH]c2=O)[C@H](OC(C)=O)[C@H]1OC(C)=O (stereo partly drawn) | 5.15 | 58 | 61 | 4.35 | 13 | 100 | – | 4.35 | 95 | 60 | 57 | 47 | 4.60 | 6.4 | 95 | inhibition at 25 µM (Vero [26]): 8%; inhibition at 20 µM (Human alphaherpesvirus 1 [27]): 92%; inhibition at 5 µM (Human alphaherpesvirus 1 [28]): 17%; inhibition at 5 µM (Vero [29]): 0%; inhibition at 80 µM (Human alphaherpesvirus 1 [30]): 98%; inhibition at 40 µM (Human alphaherpesvirus 1 [31]): 97% |
| O=c1[nH]c(=O)n(C2C[C@@H](O)[C@@H](CO)O2)cc1C(F)(F)C(F)(F)F (stereo partly drawn) | < 3.40 | – | – | – | – | – | 15 | – | 17 | – | – | – | – | – | 28 | – |
| O=c1[nH]c(=O)n([C@H]2C[C@H](O)[C@@H](CO)O2)cc1C(F)(F)F [TRIFLURIDINE] | – | – | – | – | – | – | – | – | – | – | – | – | – | – | – | inhibition at 10 µM (Vero [32]): 100%; inhibition at 1 µM (Vero [33]): 63%; inhibition at 0.1 µM [34]: 100% |
